Source: PubChem BioAssay (Sanford-Burnham Center for Chemical Genomics)
eIF4H inh: human eIF4H binding inhibitors, primary screen, translation initiation inhibitor project, biochemical, uHTS, fluorescence polarization | Eukaryotic translation initiation factor 4H (Homo sapiens), Q15056 | inhibition, % at 35 µM | eIF4H fluorescence polarization binding assay | hit rate 0.94% among 290,000;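 further: calls also rest on retests at 20 µM and on dose response follow-up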
MT1-MMP act inh: blockers of MT1-MMP proenzyme processing, primary screen, HT1080 RFP-PRO-GFP cells, GFP/RFP fluorescence; Matrix metalloproteinase-14 (Homo sapiens), P50281; GFP/RFP ratio fluorescence, overnight; percent of plate control window, DMSO zero; GFP/RFP ratio change, % at 20 µM; hit rate 0.061% among 360,000; AID 651647, 2012;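 active means GFP/RFP ratio change of at least 30% with cell ATP level not reduced by more than half and red fluorescence within 50% of control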
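Assay system: RFP-PRO-GFP reporter HT1080 cells; read-out basis: GFP/RFP fluorescence ratio; benchmarks: DMSO wells and RFP-L50D-GFP cells; doses: 20 µM single dose, 1% DMSO; schedule: overnight cell settling, then overnight compound exposure, 37 °C, 5% CO2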
PABP polyA inh: PABP poly(A) RNA binding inhibitors, primary screen, biochemical, fluorescence polarization, uHTS; Polyadenylate-binding protein 1 (Homo sapiens), P11940; calls only at 35 µM; hit rate 1% among 290,000; AID 2014, 2009;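 further: calls also rest on retests at 20 µM and on dose response follow-up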
PABP1 MLLE inh: inhibitors of PABP1 MLLE–PAM2 peptide binding, primary screen, biochemical, fluorescence polarization, FITC-PAM2, GST-MLLE. Polyadenylate-binding protein 1 (Homo sapiens), P11940. inhibition, % at 20 µM. hit rate 0.36% among 360,000. AID 588489, 2011; in the data active means inhibition above about 35%, passing the limit was not always enough
SKN-1 inh: suppressors of acrylamide-induced Pgst-4::GFP reporter in worms, primary screen, SKN-1 inhibitor project, whole organism, uHTS, GFP/RFP fluorescence ratio, strain VP596. hit rate 0.49% among 360,000. inhibition, % at 21.8 µM. C. elegans VP596 Pgst-4::GFP/RFP ratio, 24 h;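 active means interference check ratio from 0.5 to 1.5 plus GFP to RFP signal ratio inhibition reaching or exceeding a fixed threshold, cut at about 30% in these data, passing the limit was not always enough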
Large screens that a line does not name were inactive. In the library only some 1.8% were active in any assay of this set; here they are far more common. Unless noted, how the calls were made is not given here.

CC(/C=C1\SC(=S)N(CC(=O)O)C1=O)=C\c1ccccc1	none
O=C(c1ccc(S(=O)(=O)c2ccccc2)cc1)N1CCc2ccccc2C1	none
N#Cc1ccc(C(=O)N2CCC3CC2c2cc(-c4ccc(F)cc4)ccc23)cc1 (stereo unspecified)	none (no result: eIF4H inh, PABP polyA inh)
O=c1[nH]cnc2c1ncn2-c1ccc(N(CCO)CCO)cc1	none (no result: eIF4H inh, PABP polyA inh)
Cc1ccc(-n2nnnc2SCn2nnc3ccccc3c2=O)cc1	none
[O-][n+]1cccc2cccc(O)c21	none (no result: eIF4H inh, PABP polyA inh)
Cc1cnc(NC(=O)CC(C)c2ccccc2)s1 (stereo unspecified)	SKN-1 inh 35
CC1CCCCC1NC(=O)CN1C(=O)c2cccc(N)c2C1=O (stereo unspecified)	eIF4H inh 106, PABP polyA inh active, PABP1 MLLE inh 50
C(=C\c1ccc2ccccc2n1)/c1ccccc1	SKN-1 inh 84
CC(C)C1=C2CCCCC2NC(=O)N1 (stereo unspecified)	PABP1 MLLE inh 62
c1ccc(-c2ccc(OCCCNC3CCCC3)cc2)cc1	SKN-1 inh 55
COc1ccc(Cl)cc1S(=O)(=O)N1CCN(C(=O)c2n[nH]c(=O)c3ccccc23)CC1	none (no result: eIF4H inh, PABP polyA inh)
CC1=C(C(=O)Nc2cc(-c3cccc(F)c3)[nH]n2)C2(CCCCC2)OC1=O	eIF4H inh 55, PABP polyA inh active
CNC(=O)[C@@]1(Cc2ccccc2)C=C[C@@H](C)N1C(=O)OC	none (no result: eIF4H inh, PABP polyA inh)
COc1ccccc1C(=O)Nc1ncc2c(n1)CC(c1ccco1)CC2=O (stereo unspecified)	eIF4H inh 74, PABP polyA inh active
O=C(CCN1C(=O)/C(=C\C=C\c2ccccc2)SC1=S)Nc1ccc(C(=O)O)cc1	eIF4H inh 68.2, PABP polyA inh active
CCOC(=O)CNc1c(-c2ccc(O)cc2)nc2ccc(Cl)cn12	eIF4H inh 79.5, PABP polyA inh active
Cc1cc(-c2nc3cc(F)ccc3s2)ccc1N	SKN-1 inh 83 (no result: eIF4H inh, PABP polyA inh)
COC(=O)[C@@]12C[C@@H](CC(=O)NCc3cccs3)C(=O)N(Cc3cccc4ccccc34)C1=CCC(C)(C)C2	none (no result: eIF4H inh, PABP polyA inh, PABP1 MLLE inh)
CCC(C)(C)n1nnnc1C(C(C)C)N(CCCO)Cc1cc2cc(C)ccc2[nH]c1=O (stereo unspecified)	SKN-1 inh 43.7
COc1cc(C(=O)C(=O)c2ccc(OC)c(OC)c2)ccc1O	none (no result: eIF4H inh, PABP polyA inh)
CCCCN1CC(=O)N2[C@H]3c4cc(Br)ccc4OC[C@@H]3[C@H](C(=O)OCC)[C@]2(C)C1=O	none (no result: eIF4H inh, PABP polyA inh)
CNC(=S)NN=C(C)c1ccc(OC)cc1O	PABP1 MLLE inh 43 (no result: eIF4H inh, PABP polyA inh)
CCOc1nc(-c2ccncc2)nc2ccccc12	SKN-1 inh 38.6
Cc1cc(C(=O)COC(=O)c2ccncc2)c(C)n1Cc1ccco1	eIF4H inh 55.0, PABP polyA inh active
O=C(CSc1n[nH]c(-c2ccco2)n1)Nc1ccc(F)cc1	none
CCCCN1C(=O)/C(=C/C=C2\SCCN2C)SC1=S	eIF4H inh inconclusive, SKN-1 inh 47.7
COC(=O)c1cc2ccccn2c2c(C(=O)OC)c(C(=O)OC)cc1-2	none
Clc1ccc(-c2nnc(-c3cccnc3)o2)cc1	SKN-1 inh 40
C=CCO/N=C(/C)c1ccc(Oc2cnccn2)cc1	eIF4H inh 7.9, PABP polyA inh active
CCOC(=O)CN1C(=O)S/C(=C\c2ccc(-c3ccc(C(=O)O)c(Cl)c3)o2)C1=O	eIF4H inh 52.1, PABP polyA inh active
c1ccc(-c2cnc(-c3ccccn3)nn2)cc1	none (no result: eIF4H inh, PABP polyA inh)
Cc1cccc(NC(=O)CSc2nnc(CNC(=O)c3ccco3)o2)c1	none
COc1cc(NC(C)C(=O)N2CC(C)OC(C)C2)cc(OC)c1 (stereo unspecified)	eIF4H inh inconclusive, PABP polyA inh active
CC(Sc1ccc(S(=O)(=O)N2CCCCC2)cn1)C(N)=O (stereo unspecified)	none (no result: eIF4H inh, PABP polyA inh)
COc1ccc(CN2C(=O)C(CC(=O)NC3CC3)CC(C(=O)N3CCOCC3)=C2C)cc1 (stereo unspecified)	none (no result: eIF4H inh, PABP polyA inh)
